In ChEMBL document CHEMBL3098050, “Stereoselective total synthesis of a novel regiomer of herbarumin I and its cytotoxic and antimicrobial activities” (Bioorg Med Chem Lett, 2014):
≈ marks a conversion by molar mass, not a printed value.

Key:
DU-145 = test: Cytotoxicity against human DU145 cells by MTT assay; format: functional, cell-based
Method in brief: (§1)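 MTT read-out (Mosmann method); absorbance dose–response curves plotted and IC50 calculated from them; each cell line's value is the mean of two independent experiments; doxorubicin as positive control.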

A549 = test: Cytotoxicity against human A549 cells by MTT assay; format: functional, cell-based; method in brief: as §1
Raoultella planticola = test: Antimicrobial activity against Klebsiella planticola MTCC 530 after 18 hrs by microtitre broth dilution method; format: functional; conditions: MTCC 530, 18 h
Method in brief: (§2)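 Microtiter broth dilution; MIC per pathogen taken from four individual observations; ciprofloxacin as bacterial positive control.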

COLO 205 = test: Cytotoxicity against human COLO205 cells by MTT assay; format: functional, cell-based; method in brief: as §1
Bacillus subtilis = test: Antimicrobial activity against Bacillus subtilis MTCC 121 after 18 hrs by microtitre broth dilution method; format: functional; conditions: MTCC 121, 18 h; method in brief: as §2
Staphylococcus aureus = test: Antimicrobial activity against Staphylococcus aureus MTCC 96 after 18 hrs by microtitre broth dilution method; format: functional; conditions: MTCC 96, 18 h; method in brief: as §2
MDA-MB-231 = test: Cytotoxicity against human MDA-MB-231 cells by MTT assay; format: functional, cell-based; method in brief: as §1
HepG2 = test: Cytotoxicity against human HepG2 cells by MTT assay; format: functional, cell-based; method in brief: as §1
Escherichia coli = test: microbe, parasite or virus in culture; conditions: MTCC 739, 18 h
Pseudomonas aeruginosa = test: microbe, parasite or virus in culture; conditions: MTCC 2453, 18 h

`CCC[C@H]1OC(=O)[C@H](O)CC/C=C/C[C@@H]1O` was tested, and the IC50 (DU-145) was 8.9 µM, the IC50 (A549) was 8.1 µM and the MIC (Raoultella planticola) was 15.6 µg/mL (≈ 68.3 µM). For the same molecule, the IC50 (COLO 205) was 5.1 µM, the MIC (Bacillus subtilis) was 15.6 µg/mL (≈ 68.3 µM) and the MIC (Staphylococcus aureus) was 7.8 µg/mL (≈ 34.2 µM). The IC50 (MDA-MB-231) was 6.2 µM and the IC50 (HepG2) was 9.1 µM.

`O=C(O)c1cn(C2CC2)c2cc(N3CCNCC3)c(F)cc2c1=O` [CIPROFLOXACIN] showed an MIC (Escherichia coli) of 0.9 µg/mL (≈ 2.72 µM), an MIC (Raoultella planticola) of 0.9 µg/mL (≈ 2.72 µM) and an MIC (Pseudomonas aeruginosa) of 0.9 µg/mL (≈ 2.72 µM). The MIC (Bacillus subtilis) was 0.9 µg/mL (≈ 2.72 µM) and the MIC (Staphylococcus aureus) was 0.9 µg/mL (≈ 2.72 µM).

`COc1cccc2c1C(=O)c1c(O)c3c(c(O)c1C2=O)C[C@@](O)(C(=O)CO)C[C@@H]3O[C@H]1C[C@H](N)[C@H](O)[C@H](C)O1` [DOXORUBICIN] was tested, and the IC50 (DU-145) was 0.6 µM and the IC50 (COLO 205) was 0.5 µM.
